The M2OR odorant receptor database
Positions count from the first letter of the chain named.

Key:
Details in all cases: stereoisomer not certain
OR6C65 (Homo sapiens) = target: T1, OR6C65 (Homo sapiens) (UniProt A6NJZ3)
T1 sequence (whole entry): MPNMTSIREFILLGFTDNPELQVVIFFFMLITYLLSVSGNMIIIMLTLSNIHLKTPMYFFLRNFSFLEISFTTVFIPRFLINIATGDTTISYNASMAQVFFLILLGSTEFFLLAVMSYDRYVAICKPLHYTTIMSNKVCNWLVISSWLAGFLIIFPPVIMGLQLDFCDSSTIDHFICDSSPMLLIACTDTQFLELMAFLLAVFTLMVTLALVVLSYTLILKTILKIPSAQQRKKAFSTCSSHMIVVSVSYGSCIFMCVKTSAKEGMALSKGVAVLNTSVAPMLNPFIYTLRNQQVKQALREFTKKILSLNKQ
Outline: (§1)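 Whether a receptor–molecule pair is responsive (active) rests on the original authors' judgment that its measured signal was statistically different from baseline. Pairs without that judgment are non-responsive (inactive). Sources used varied assay methods, commonly transient luciferase assays in mammalian cell lines.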

OR6C68 (Homo sapiens) = target: T2, OR6C68 (Homo sapiens) (UniProt A6NDL8)
T2 sequence (whole entry): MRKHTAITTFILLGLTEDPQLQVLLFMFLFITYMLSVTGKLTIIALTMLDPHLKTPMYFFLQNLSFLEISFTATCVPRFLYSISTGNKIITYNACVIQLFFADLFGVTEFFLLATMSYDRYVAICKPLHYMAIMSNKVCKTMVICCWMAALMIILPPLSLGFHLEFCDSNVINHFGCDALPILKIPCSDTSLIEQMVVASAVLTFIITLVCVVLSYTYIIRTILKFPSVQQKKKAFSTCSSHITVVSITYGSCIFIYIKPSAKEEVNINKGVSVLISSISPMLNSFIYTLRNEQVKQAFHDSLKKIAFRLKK
Outline: as §1

OR6C70 (Homo sapiens) = target: T3, OR6C70 (Homo sapiens) (UniProt A6NIJ9)
T3 sequence (whole entry): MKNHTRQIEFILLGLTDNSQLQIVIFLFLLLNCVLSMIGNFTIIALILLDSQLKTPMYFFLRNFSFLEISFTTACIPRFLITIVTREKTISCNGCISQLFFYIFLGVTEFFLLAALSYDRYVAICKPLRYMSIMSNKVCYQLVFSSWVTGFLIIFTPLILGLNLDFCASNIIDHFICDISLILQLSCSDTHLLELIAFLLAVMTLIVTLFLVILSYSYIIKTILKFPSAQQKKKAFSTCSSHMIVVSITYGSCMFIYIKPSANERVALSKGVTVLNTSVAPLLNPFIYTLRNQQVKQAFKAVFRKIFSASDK
Outline: as §1

OR6C74 (Homo sapiens) = target: T4, OR6C74 (Homo sapiens) (UniProt A6NCV1)
T4 sequence (whole entry): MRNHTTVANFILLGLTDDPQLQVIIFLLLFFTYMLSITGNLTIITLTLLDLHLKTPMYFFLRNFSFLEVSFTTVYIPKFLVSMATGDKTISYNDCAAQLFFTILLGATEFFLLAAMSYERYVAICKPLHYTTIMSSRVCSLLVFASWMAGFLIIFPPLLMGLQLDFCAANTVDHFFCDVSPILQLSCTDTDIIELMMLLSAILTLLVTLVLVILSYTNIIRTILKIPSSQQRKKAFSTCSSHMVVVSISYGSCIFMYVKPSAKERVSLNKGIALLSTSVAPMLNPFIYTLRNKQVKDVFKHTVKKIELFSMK
Outline: as §1

OR6C75 (Homo sapiens) = target: T5, OR6C75 (Homo sapiens) (UniProt A6NL08)
T5 sequence (whole entry): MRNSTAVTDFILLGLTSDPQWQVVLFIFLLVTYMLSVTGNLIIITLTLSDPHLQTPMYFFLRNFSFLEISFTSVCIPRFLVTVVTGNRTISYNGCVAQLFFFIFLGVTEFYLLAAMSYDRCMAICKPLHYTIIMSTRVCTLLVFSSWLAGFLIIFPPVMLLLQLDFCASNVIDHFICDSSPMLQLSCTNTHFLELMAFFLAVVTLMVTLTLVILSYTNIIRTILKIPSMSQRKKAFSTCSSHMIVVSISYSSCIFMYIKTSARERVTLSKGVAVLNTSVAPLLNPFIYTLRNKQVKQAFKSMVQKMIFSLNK
Outline: as §1

OR6C76 (Homo sapiens) = target: T6, OR6C76 (Homo sapiens) (UniProt A6NM76)
T6 sequence (whole entry): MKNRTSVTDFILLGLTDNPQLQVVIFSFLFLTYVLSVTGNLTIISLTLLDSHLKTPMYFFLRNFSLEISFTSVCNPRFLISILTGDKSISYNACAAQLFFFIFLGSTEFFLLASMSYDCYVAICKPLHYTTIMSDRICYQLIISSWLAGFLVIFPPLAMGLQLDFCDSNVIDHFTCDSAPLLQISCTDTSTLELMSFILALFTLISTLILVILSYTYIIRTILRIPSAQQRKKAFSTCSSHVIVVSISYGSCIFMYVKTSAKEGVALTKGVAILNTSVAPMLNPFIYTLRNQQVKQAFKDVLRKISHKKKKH
Outline: as §1

OR6F1 (Homo sapiens) = target: T7, OR6F1 (Homo sapiens) (UniProt Q8NGZ6)
T7 sequence (whole entry): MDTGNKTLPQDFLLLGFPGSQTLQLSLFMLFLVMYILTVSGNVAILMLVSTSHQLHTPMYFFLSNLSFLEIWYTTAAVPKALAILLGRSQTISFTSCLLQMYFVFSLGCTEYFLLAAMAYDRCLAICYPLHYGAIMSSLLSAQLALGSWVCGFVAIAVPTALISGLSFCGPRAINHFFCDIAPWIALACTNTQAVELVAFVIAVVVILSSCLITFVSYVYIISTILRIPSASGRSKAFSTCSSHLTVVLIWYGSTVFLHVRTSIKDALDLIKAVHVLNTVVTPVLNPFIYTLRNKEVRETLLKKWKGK
Outline: as §1

OR6J1 (Homo sapiens) = target: T8, OR6J1 (Homo sapiens) (UniProt Q8NGC5)
T8 sequence (whole entry): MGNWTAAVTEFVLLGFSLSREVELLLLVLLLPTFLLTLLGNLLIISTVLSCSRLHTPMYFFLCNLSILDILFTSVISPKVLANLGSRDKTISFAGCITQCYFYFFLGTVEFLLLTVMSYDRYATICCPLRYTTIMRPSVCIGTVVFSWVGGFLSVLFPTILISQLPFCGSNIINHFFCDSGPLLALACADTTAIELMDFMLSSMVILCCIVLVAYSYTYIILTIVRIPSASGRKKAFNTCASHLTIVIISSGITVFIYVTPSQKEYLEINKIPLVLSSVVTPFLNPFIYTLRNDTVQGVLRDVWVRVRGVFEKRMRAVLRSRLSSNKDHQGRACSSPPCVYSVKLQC
Outline: as §1

OR6K2 (Homo sapiens) = target: T9, OR6K2 (Homo sapiens) (UniProt Q8NGY2)
T9 sequence (whole entry): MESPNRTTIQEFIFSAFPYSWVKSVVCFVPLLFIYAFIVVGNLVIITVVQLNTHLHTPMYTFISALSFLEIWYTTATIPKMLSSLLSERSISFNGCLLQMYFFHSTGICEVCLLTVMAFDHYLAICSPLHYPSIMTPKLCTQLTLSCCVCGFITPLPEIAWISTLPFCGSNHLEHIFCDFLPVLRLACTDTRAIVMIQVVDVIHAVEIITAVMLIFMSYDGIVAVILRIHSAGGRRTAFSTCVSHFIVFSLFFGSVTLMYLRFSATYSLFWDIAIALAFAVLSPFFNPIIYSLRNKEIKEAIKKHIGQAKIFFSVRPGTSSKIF
Outline: as §1

OR6K3 = test system: T10, OR6K3
T10 sequence (whole entry): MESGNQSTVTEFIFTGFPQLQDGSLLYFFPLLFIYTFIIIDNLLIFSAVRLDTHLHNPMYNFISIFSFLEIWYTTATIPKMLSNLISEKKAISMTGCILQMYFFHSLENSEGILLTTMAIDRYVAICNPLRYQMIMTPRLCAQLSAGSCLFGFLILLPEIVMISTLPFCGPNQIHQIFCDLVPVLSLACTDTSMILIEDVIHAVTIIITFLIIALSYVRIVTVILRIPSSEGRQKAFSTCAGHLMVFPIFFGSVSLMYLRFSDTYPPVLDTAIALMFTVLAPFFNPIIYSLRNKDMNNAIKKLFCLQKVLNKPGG
Outline: as §1

OR6K6 (Homo sapiens) = target: T11, OR6K6 (Homo sapiens) (UniProt Q8NGW6)
T11 sequence (whole entry): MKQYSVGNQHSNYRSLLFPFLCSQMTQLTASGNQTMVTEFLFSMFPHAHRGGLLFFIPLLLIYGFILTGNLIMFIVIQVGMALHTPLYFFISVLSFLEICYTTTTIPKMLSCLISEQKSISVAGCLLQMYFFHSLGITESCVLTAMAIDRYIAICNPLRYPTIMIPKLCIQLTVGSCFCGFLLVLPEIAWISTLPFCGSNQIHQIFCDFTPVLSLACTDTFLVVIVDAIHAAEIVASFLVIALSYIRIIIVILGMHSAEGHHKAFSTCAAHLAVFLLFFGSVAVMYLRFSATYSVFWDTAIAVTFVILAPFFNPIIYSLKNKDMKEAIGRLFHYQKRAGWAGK
Outline: as §1

OR6M1 (Homo sapiens) = target: T12, OR6M1 (Homo sapiens) (UniProt Q8NGM8)
T12 sequence (whole entry): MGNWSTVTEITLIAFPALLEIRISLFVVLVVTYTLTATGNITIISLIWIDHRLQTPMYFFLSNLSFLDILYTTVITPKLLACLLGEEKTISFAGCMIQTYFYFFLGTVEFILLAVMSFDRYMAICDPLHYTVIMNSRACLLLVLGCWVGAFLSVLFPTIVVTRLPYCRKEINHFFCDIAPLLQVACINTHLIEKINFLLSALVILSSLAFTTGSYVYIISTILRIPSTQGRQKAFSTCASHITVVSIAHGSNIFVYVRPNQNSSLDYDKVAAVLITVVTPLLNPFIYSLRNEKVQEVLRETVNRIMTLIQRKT
Outline: as §1

OR6M1 R224C = test system: T13, OR6M1 R224C
T13 sequence (whole entry): T12 sequence (whole entry) with R224C
Outline: as §1

OR6M1 T276K = test system: T14, OR6M1 T276K
T14 sequence (whole entry): T12 sequence (whole entry) with T276K
Outline: as §1

OR6N1 (Homo sapiens) = target: T15, OR6N1 (Homo sapiens) (UniProt Q8NGY5)
T15 sequence (whole entry): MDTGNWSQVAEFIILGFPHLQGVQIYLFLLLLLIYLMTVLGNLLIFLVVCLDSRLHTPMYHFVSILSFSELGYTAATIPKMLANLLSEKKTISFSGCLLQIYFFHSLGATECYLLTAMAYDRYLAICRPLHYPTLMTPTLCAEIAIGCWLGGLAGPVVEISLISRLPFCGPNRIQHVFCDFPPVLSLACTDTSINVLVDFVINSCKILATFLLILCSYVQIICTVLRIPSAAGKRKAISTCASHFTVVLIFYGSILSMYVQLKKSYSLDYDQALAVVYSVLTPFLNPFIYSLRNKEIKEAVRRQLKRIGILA
Outline: as §1

OR6N2 (Homo sapiens) = target: T16, OR6N2 (Homo sapiens) (UniProt Q8NGY6)
T16 sequence (whole entry): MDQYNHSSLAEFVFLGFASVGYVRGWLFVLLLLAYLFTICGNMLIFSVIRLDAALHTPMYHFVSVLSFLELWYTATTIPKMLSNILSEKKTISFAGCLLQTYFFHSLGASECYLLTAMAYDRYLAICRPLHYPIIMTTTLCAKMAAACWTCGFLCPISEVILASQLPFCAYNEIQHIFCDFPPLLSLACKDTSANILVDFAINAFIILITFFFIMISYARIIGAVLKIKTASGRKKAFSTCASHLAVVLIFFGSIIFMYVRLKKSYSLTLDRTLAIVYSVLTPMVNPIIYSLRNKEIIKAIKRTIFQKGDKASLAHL
Outline: as §1

OR6P1 (Homo sapiens) = target: T17, OR6P1 (Homo sapiens) (UniProt Q8NGX9)
T17 sequence (whole entry): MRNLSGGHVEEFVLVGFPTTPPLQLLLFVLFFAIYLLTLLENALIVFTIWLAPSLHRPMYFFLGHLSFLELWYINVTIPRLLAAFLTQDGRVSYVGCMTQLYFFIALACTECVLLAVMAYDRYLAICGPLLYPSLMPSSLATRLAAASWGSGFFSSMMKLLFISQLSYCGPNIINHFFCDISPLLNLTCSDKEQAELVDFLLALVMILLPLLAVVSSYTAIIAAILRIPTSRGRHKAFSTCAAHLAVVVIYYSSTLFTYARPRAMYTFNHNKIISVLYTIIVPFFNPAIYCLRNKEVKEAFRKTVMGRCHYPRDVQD
Outline: as §1

OR6Q1 (Homo sapiens) = target: T18, OR6Q1 (Homo sapiens) (UniProt Q8NGQ2)
T18 sequence (whole entry): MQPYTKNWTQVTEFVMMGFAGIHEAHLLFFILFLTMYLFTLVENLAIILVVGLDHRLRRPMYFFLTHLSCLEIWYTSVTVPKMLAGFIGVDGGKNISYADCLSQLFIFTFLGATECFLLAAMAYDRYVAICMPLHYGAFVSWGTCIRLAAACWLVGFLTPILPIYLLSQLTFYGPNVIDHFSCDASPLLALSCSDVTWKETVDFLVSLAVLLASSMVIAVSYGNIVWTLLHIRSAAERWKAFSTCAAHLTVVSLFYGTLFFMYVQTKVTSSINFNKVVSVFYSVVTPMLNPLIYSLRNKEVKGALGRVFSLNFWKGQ
Outline: as §1

Measured: odorant receptor agonist call;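 further: active if original authors judged signal statistically different from baseline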

CCCC(S)CCOC(C)=O (stereo unspecified)
inactive: OR6C65 (Homo sapiens) | OR6C68 (Homo sapiens) | OR6C70 (Homo sapiens) | OR6C74 (Homo sapiens) | OR6C75 (Homo sapiens) | OR6C76 (Homo sapiens) | OR6F1 (Homo sapiens) | OR6J1 (Homo sapiens) | OR6K2 (Homo sapiens) | OR6K3 | OR6K6 (Homo sapiens) | OR6M1 (Homo sapiens) | OR6M1 R224C | OR6M1 T276K | OR6N1 (Homo sapiens) | OR6N2 (Homo sapiens) | OR6P1 (Homo sapiens) | OR6Q1 (Homo sapiens)

Cc1cnc(C)c(C)n1
inactive: OR6C65 (Homo sapiens) | OR6C68 (Homo sapiens) | OR6C70 (Homo sapiens) | OR6C74 (Homo sapiens) | OR6C75 (Homo sapiens) | OR6C76 (Homo sapiens) | OR6F1 (Homo sapiens) | OR6J1 (Homo sapiens) | OR6K2 (Homo sapiens) | OR6K3 | OR6K6 (Homo sapiens) | OR6M1 (Homo sapiens) | OR6M1 R224C | OR6M1 T276K | OR6N1 (Homo sapiens) | OR6N2 (Homo sapiens) | OR6P1 (Homo sapiens) | OR6Q1 (Homo sapiens)
